For test [1], the system named is P388. The test is described as follows: Percentage change in median survival time of P388 (leukemia) inoculated female mice following 100 mg/kg p.o. As to conditions: route oral.
The subject of test [2] is Mus musculus. The test is described as follows: Antitumor activity against P-388 Leukemia in female BDF1 mice expressed as percent T/C at dose 50 mg/kg. Type of test: functional. The procedure, abridged:
(§1)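 P-388 leukemia, 10⁶ cells implanted ip in BDF₁ mice, five per group. Test agents dissolved or suspended in 0.3% CMC-Na and dosed orally once daily for 9 days, beginning 1 day after implantation. Activity expressed as treated/control ratio of median survival time.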

The test system of test [3] is P388. In words: Percentage change in median survival time of P388 (leukemia) inoculated female mice following 200 mg/kg p.o. As to conditions: route oral.
In test [4] the test system is Mus musculus. The test is described as follows: Antitumor activity against MH 134 cells in female C3H mice expressed as percent T/C at dose 50 mg/kg.
Test [5] concerns Mus musculus. The test is described as follows: Antitumor activity against Meth A cells in female Balb/c mice expressed as percent T/C at dose 200 mg/kg.
For test [6], the system named is Mus musculus. In words: Antitumor activity against L-1210 cells in female BDF1 mice expressed as percent T/C at dose 50 mg/kg. Type of test: functional. The procedure, abridged:
(§2)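 L-1210 leukemia, 10⁶ cells implanted ip into BDF₁ mice (five females per group, 17–23 g). Compound dissolved or suspended in 0.3% CMC-Na, given orally once daily for 5 days starting 1 day after implantation. Activity taken as the ratio of median survival time, treated vs control.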

In test [7] the test system is Mus musculus. In words: Antitumor activity against MH 134 cells in female C3H mice expressed as percent T/C at dose 200 mg/kg.
Test [8] relates to Mus musculus. In words: Antitumor activity against L-1210 cells in female BDF1 mice expressed as percent T/C at dose 300 mg/kg. Type of test: functional. The method, boiled down: as §2
Test [9] relates to Mus musculus. The test is described as follows: Antitumor activity against L-1210 cells in female BDF1 mice expressed as percent T/C at dose 100 mg/kg. Type of test: functional. The procedure, abridged: as §2
In test [10] the test system is P388. In words: Percentage change in median survival time of P388 (leukemia) inoculated female mice following 25 mg/kg p.o. The note with it: route oral.
In test [11] the test system is Mus musculus. The test is described as follows: Antitumor activity against MH 134 cells in female C3H mice expressed as percent T/C at dose 100 mg/kg.
The subject of test [12] is Mus musculus. In words: Antitumor activity against Meth A cells in female Balb/c mice expressed as percent T/C at dose 100 mg/kg.
Test [13] concerns Mus musculus. In words: Antitumor activity against Meth A cells in female Balb/c mice expressed as percent T/C at dose 50 mg/kg.
Test [14] deals with Mus musculus. The test is described as follows: Antitumor activity against L-1210 cells in female BDF1 mice expressed as percent T/C at dose 200 mg/kg. Type of test: functional. The method, boiled down:
as §2

The subject of test [15] is P388. The test is described as follows: Percentage change in median survival time of P388 (leukemia) inoculated female mice following 30 mg/kg p.o. The note with it: route oral.
The test system of test [16] is Mus musculus. The test is described as follows: Antitumor activity against P-388 Leukemia in female BDF1 mice expressed as percent T/C at dose 12.5 mg/kg. Type of test: functional. The procedure, abridged: as §1
The subject of test [17] is Mus musculus. In words: Antitumor activity against L-1210 in female BDF1 mice expressed as percent T/C at dose 200 mg/kg. Type of test: functional. The method, boiled down: as §2
Test [18] deals with Mus musculus. In words: Antitumor activity against L-1210 in female BDF1 mice expressed as percent T/C at dose 50 mg/kg. Type of test: functional. The method, boiled down:
as §2

Test [19] relates to Mus musculus. The test is described as follows: Antitumor activity against L-1210 in female BDF1 mice expressed as percent T/C at dose 100 mg/kg. Type of test: functional. The method, boiled down:
as §2

Test [20] has as its system Mus musculus. The test is described as follows: Antitumor activity against L-1210 in female BDF1 mice expressed as percent T/C at dose 300 mg/kg. Type of test: functional. The method, boiled down:
as §2

Test [21] deals with Mus musculus. The test is described as follows: Antitumor activity against MH 134 cells in female C3H mice expressed as percent T/C at dose 100 mg/kg. This is another data set of the same source.
In test [22] the test system is Mus musculus. The test is described as follows: Antitumor activity against MH 134 cells in female C3H mice expressed as percent T/C at dose 50 mg/kg. The source holds these as a separate data set.
For test [23], the system named is Mus musculus. In words: Antitumor activity against MH 134 cells in female C3H mice expressed as percent T/C at dose 200 mg/kg. This is another data set of the same source.

As a reminder, the T/C is the ratio of treated to control. Take `Cc1ccccc1C(=O)n1c(=O)c(F)cn(C(=O)O[C@H]2CCC3(C)C(=CCC4[C@@H]3CCC3(C)[C@@H](C(C)CCCC(C)C)CC[C@@H]43)C2)c1=O` (stereo partly specified): the T/C in the test on P388 [1] is recorded as 100%; in the test on Mus musculus [2], 98%; in the test on P388 [3] it was 112%.

As for `CC(=O)n1cc(F)c(=O)n(C(=O)c2ccccc2C)c1=O`, the T/C in the test with P388 [1] is 151%; in the test on Mus musculus [4], 61%; with Mus musculus [2], 111%; in the test on Mus musculus [5] it was 32%; in the test on Mus musculus [6], 110%; in the test on Mus musculus [7], 25%. Besides, the T/C with Mus musculus [8] is 167%; with Mus musculus [9], 128%; in the test with P388 [10], 121%; in the test with Mus musculus [11] it was 43%; with Mus musculus [12], 58%; in the test on Mus musculus [13], 71%. Besides, the values for the T/C in the test with Mus musculus [14] and with P388 [3] were 136% and 121%, respectively.

Regarding `COC(=O)n1cc(F)c(=O)n(C(=O)c2ccccc2C)c1=O`, the T/C worked out at 138% in the test on P388 [1], 112% with Mus musculus [2], 101% in the test with P388 [10] and 142% with P388 [3].

Consider `O=C(Oc1ccccc1)n1cc(F)c(=O)n(C(=O)c2ccccc2)c1=O`, for which the T/C with P388 [1] is recorded as 119%; in the test on Mus musculus [2], 112%; in the test with P388 [10], 99%; in the test on P388 [3], 107%.

As for `CCC(=O)n1cc(F)c(=O)n(C(=O)c2ccccc2)c1=O`, the T/C with P388 [1] was 130%; in the test with Mus musculus [2], 119%; with P388 [10] it was 110%; with P388 [3], 90%.

In the case of `Cc1ccccc1C(=O)n1c(=O)[nH]cc(F)c1=O`, the T/C in the test with P388 [1] is given as 103%; with Mus musculus [2] it was 127%; with P388 [15] it was 124%.

As to `CC(=O)n1cc(F)c(=O)n(C(=O)OCc2ccccc2)c1=O`, the values for the T/C with P388 [1], in the test with Mus musculus [2] and in the test with P388 [3] were 116%, 105% and 112%, respectively.

Consider `O=c1[nH]cc(F)c(=O)[nH]1` [FLUOROURACIL], for which the T/C with Mus musculus [2] is reported as 76%; in the test with P388 [10], 135%; in the test on Mus musculus [16], 127%.

Turning to `CC(=O)n1cc(F)c(=O)n(C(=O)c2ccccc2)c1=O`, the T/C with P388 [1] came to 144%; with Mus musculus [2], 116%; with P388 [10], 108%; in the test on P388 [3], 99%.

Take `CC(=O)n1c(=O)c(F)cn(C(=O)c2ccccc2C)c1=O`: the T/C in the test on P388 [1] amounted to 108%; in the test on Mus musculus [2], 114%; in the test on P388 [10] it was 97%; in the test with Mus musculus [16], 111%.

As for `CCCCCCC(=O)n1c(=O)c(F)cn(C(=O)OCC)c1=O`, the T/C with P388 [1] is reported as 118%; with Mus musculus [2] it was 119%; with P388 [10], 110%; in the test with P388 [3] it was 74%.

As to `Cc1ccccc1C(=O)n1c(=O)c(F)cn(C(=O)C(C)C)c1=O`, the T/C is given as 116% in the test with P388 [1], 112% with Mus musculus [2], 110% with P388 [10] and 169% in the test with P388 [3].

Take `O=C(OCc1ccccc1)n1c(=O)[nH]cc(F)c1=O`: the T/C in the test with P388 [1] was 110%; in the test with Mus musculus [2] it was 101%; in the test with P388 [3] it was 96%.

With `CCOC(=O)n1cc(F)c(=O)n(C(=O)c2ccccc2)c1=O`, the T/C with P388 [1] amounted to 123%; in the test on Mus musculus [2], 116%; in the test on P388 [10] it was 103%; in the test on P388 [3], 83%.

Consider `CCC(=O)n1cc(F)c(=O)n(C(=O)c2ccccc2C)c1=O`, for which the T/C in the test with P388 [1] was 136%; in the test with Mus musculus [2], 112%; with P388 [10], 103%; with P388 [3] it was 138%.

Turning to `O=c1[nH]c(=O)n(C2CCCO2)cc1F` (stereo unspecified) [TEGAFUR], the T/C with P388 [1] came to 136%; in the test with Mus musculus [17] it was 143%; in the test with Mus musculus [2], 104%; with Mus musculus [5], 19%; with Mus musculus [18], 110%; with Mus musculus [19], 124%. In addition, the T/C with Mus musculus [20] came out at 102%; in the test with P388 [10] it was 115%; with Mus musculus [21] it was 58%; with Mus musculus [12], 53%; in the test on Mus musculus [22], 70%; in the test with Mus musculus [13] it was 82%. Also, the T/C in the test on Mus musculus [16] stood at 111%; in the test on Mus musculus [23], 57%; in the test with P388 [3], 106%.

For `Cc1ccccc1C(=O)n1c(=O)c(F)cn(C(=O)OCc2ccccc2)c1=O`, the figures for the T/C in the test with P388 [1], with Mus musculus [2] and in the test on P388 [3] were 125%, 108% and 110%, respectively.

On to `CC(=O)n1cc(F)c(=O)n(C(C)=O)c1=O`, for which the T/C with P388 [1] is on record as 86%; in the test with Mus musculus [2], 103%; with P388 [10], 112%; in the test with Mus musculus [16] it was 103%.

Take `O=C(Oc1ccccc1)n1c(=O)[nH]cc(F)c1=O`: the T/C in the test with P388 [1] turned out to be 83%; with Mus musculus [2] it was 101%; in the test on P388 [10], 112%; with Mus musculus [16], 97%.

On to `CCOC(=O)n1cc(F)c(=O)n(C(=O)c2ccccc2C)c1=O`, for which the T/C is recorded as 127% in the test with P388 [1], 125% in the test with Mus musculus [2], 112% in the test on P388 [10] and 164% with P388 [3].

With `CCCCCCOC(=O)n1cc(F)c(=O)n(C(=O)c2ccccc2C)c1=O`, the T/C in the test on P388 [1] was 96%; in the test on Mus musculus [2], 106%; in the test with P388 [10] it was 100%; in the test on P388 [3], 147%.

For `CCOC(=O)n1cc(F)c(=O)n(C(=O)CC)c1=O`, the T/C with P388 [1] was 82%; in the test with Mus musculus [2], 112%; in the test with P388 [10], 105%; in the test with P388 [3], 52%.

Take `Cc1ccccc1C(=O)n1c(=O)c(F)cn(C(=O)Oc2ccccc2)c1=O`: the T/C came out at 129% in the test on P388 [1], 106% in the test on Mus musculus [2], 100% in the test with P388 [10] and 135% in the test on P388 [3].

Regarding `CCOC(=O)n1cc(F)c(=O)n(C(C)=O)c1=O`, the T/C in the test on P388 [1] was determined as 59%; in the test on Mus musculus [2] it was 115%; in the test on P388 [10] it was 103%; in the test with Mus musculus [16], 94%.
